Hits are enriched below; roughly 2.1% of the tested compounds scored in any of these assays.
APJ antag – APJ receptor antagonism. P35414. CHO-K1 APJ beta-arrestin complementation, luminescence. inhibition, % at 20 µM. actives 0.32% (n = 330,000). AID 2521;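 active means inhibition above about 40% at 20 µM, limit read from the data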;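 further: cells challenged with 10 nM apelin-13 agonist together with compound; plate controls were apelin-13 plus DMSO wells for no effect and DMSO wells lacking apelin-13 for full effect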
HTR2A ag – activates the mouse 5-HT2A serotonin receptor; P35363; actives 0.66% (n = 360,000); CHO-K1 mHTR2A beta-arrestin complementation, luminescence; percent of 30 µM serotonin response; activation, % at 7.6 µM;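 active means activation above a run cutoff, the mean activation of all tested compounds plus 3 SD, cut at about 14% in these data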;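 further: 0% = plate median of compound wells and 100% = 30 µM serotonin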
APJ agonist – APJ receptor agonism | P35414 | CHO-K1 APJ PathHunter beta-arrestin, luminescence; 0% DMSO wells, 100% apelin | activation, % at 20 µM | actives 0.11% (n = 330,000);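 active means activation more than six SD over the plate average, tested at 20 µM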;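 further: 0% = DMSO alone and 100% = apelin-13 at 10 nM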
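assay system = CHO-K1 APJ beta-arrestin complementation cell line | input = cell density 1000 per well | dosing = compound 20 µM once, DMSO 1% | timing = compound 90 min 25 °C, reagent 1 h | measured by = luminescence from split beta-galactosidase complementation, Galacton Star/Emerald II substrate | read-out basis = APJ agonist activity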
EBI2 antag – blocks human EBI2 receptor beta-arrestin signaling; P32249; EBI2 beta-arrestin recruitment, luminescence, 7a,25-OHC stimulated; inhibition, % at 5 µM; actives 0.81% (n = 360,000); in the data active means inhibition above about 38%;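 further: enzyme fragment complementation signal reports receptor beta-arrestin coupling in cells; 0% = agonist plus DMSO wells and 100% = wells without agonist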
Target sequence (P32249 whole entry, looked up, the tested form may be a part): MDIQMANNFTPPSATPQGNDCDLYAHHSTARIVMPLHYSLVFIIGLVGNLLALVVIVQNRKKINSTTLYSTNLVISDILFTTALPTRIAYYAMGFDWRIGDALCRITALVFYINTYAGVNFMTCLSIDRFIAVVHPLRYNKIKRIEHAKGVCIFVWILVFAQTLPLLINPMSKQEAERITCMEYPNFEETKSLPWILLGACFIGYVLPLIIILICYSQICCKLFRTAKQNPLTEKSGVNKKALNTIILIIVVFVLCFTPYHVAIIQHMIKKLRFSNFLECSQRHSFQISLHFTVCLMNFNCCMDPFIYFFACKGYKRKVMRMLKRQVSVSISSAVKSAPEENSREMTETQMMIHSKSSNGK
CCR6 antagonist – antagonists of human CCR6 receptor; inhibition, % at 20 µM; CHO-K1 CCR6 PathHunter beta-arrestin, luminescence, CCL20-stimulated; P51684; AID 493098; actives 0.49% (n = 340,000);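 active means compounds whose inhibition of the agonist-driven luminescence signal at 20 µM reaches about 50%, limit read from the data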;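 further: cells stimulated with CCL20 at 14 nM final; plate controls were DMSO with CCL20 for no effect and DMSO without agonist for full effect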
CXCR6 inh – CXCR6 (human) receptor inhibition | O00574 | CHO-K1 PathHunter CXCR6 beta-arrestin, luminescence | inhibition, % at 20 µM | actives 0.36% (n = 360,000) | AID 602244; in the data active means inhibition above about 34%, passing the limit was not always enough;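 further: antagonist mode with CXCL16 agonist at 10 nM final; 0% = 10 nM CXCL16 with DMSO and 100% = unstimulated wells without agonist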
CXCR6 confirm – CXCR6 antagonism confirmation, single concentration; shares compounds with CXCR6 inh; CHO-K1 CXCR6 PathHunter beta-arrestin, luminescence; actives 65% (n = 700); inhibition, % at 20 µM;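 active means mean inhibition over four retests above 40%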;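 further: receptor stimulated with 10 nM CXCL16 agonist; beta-galactosidase fragment complementation upon beta-arrestin recruitment to receptor; plate controls were CXCL16 plus DMSO for no effect and DMSO without CXCL16 for full effect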
The depositor's hits bear a star; . = no result shown.

SMILES	APJ antag	HTR2A ag	APJ agonist	EBI2 antag	CCR6 antagonist	CXCR6 inh	CXCR6 confirm
O=c1[nH]c(SCc2ccc(Cl)cc2)nc2ccccc12	19	-1	-3	-3	-9	82*	15
O=C1C=C(c2ccc(-c3ccccc3)c(F)c2)C[C@@H](c2ccc(F)cc2)C1	-4	2	1	22	11	-4	.
Cn1nc([N+](=O)[O-])nc1Sc1cccc2cccnc12	-4	1	-2	-6	38	44*	41*
CCc1nc2ccc(C(=O)NCCc3ccccn3)cn2c1N(C)Cc1cccs1	.	-7	.	-2	.	-4	.
CNC(=O)c1nnsc1S(=O)c1ccc(Cl)cc1 (stereo not given)	27	-2	-4	7	99*	96*	97*
Cc1ccc(NC(=O)Cn2nc(C(F)(F)F)c3c2CCC3)cc1	-17	-3	-1	-2	-17	6	.
S=C(NCc1ccccc1)Nc1nccs1	14	8	1	-8	15	8	.
O=C(CSc1n[nH]c(=O)[nH]c1=O)N1CCCCCC1	-1	-1	0	0	4	6	.
CCc1cccc2c(C(=O)C(F)(F)F)cn(CC(=O)NCC3CCCO3)c12 (stereo not given)	6	0	-5	-10	13	46*	2
O=C(N/N=C/c1ccc(O)c(O)c1)c1cccc(S(=O)(=O)N2CCCCC2)c1	1	3	-1	0	2	0	.
Cc1cc2c(cc1S(=O)(=O)N1CCN(c3ccccc3)CC1)OCCN2C	-16	-7	8	5	-8	3	.
Cc1cccc(Nc2ncnc(N)c2[N+](=O)[O-])n1	-10	3	0	-4	-11	-6	.
C=C1C(=O)OC2C1CCC(C)=C1C(=O)C3OC3(C)C12 (stereo not given)	.	2	.	52*	48	47*	59*
COc1ccc(-c2cc(=O)c3ccc(O)cc3o2)cc1OC	.	-3	.	3	.	-2	.
COc1cccc(C(C(=O)NC(C)(C)C)N(C(=O)CCC(=O)Nc2cc(C)on2)C(C)C)c1OC (stereo not given)	4	-1	-3	0	-6	47*	7
O=C(COc1ccc(Cl)cc1)N/N=C/c1cccc2cccnc12	8	-18	1	25	.	44*	56*
COc1ccc(N2CSC3=C(C#N)C(c4cc(OC)ccc4OC)CC(=O)N3C2)c(OC)c1 (stereo not given)	-15	-1	20	-3	14	-12	.
CCOc1cc(Br)c(Br)c(C=Nc2ccc(NC(C)=O)cc2)c1O	31	-5	-5	20	19	42*	70*
CCC(CC)CN1CCC(CN2C(=O)C(=O)NC[C@@H]2CC(C)C)CC1	.	5	.	-14	.	-3	.
O=C(C#Cc1cccc([N+](=O)[O-])c1)c1ccccc1	31	-3	10	19	.	72*	71*
COc1ccc(C)cc1N=Nc1ccc(O)c2ncccc12	.	-6	.	9	50	32	.
CC1Cc2ccccc2N1C(=S)NC(=O)c1cccc(Br)c1 (stereo not given)	24	-3	0	-3	.	48*	65*
CCCOc1ccc(C(=O)NNC(=S)NC(=O)c2ccccc2)cc1	36	-4	-3	0	65*	47*	33
Cc1cc(C)n2nc(C(=O)N3CCCC(N4CCN(c5ccccc5C)CC4)C3)cc2n1 (stereo not given)	9	-4	-3	-1	5	-2	.
CC(C)CC1C(=O)N(Cc2cn(CC3CCCCC3)nn2)CCS(=O)(=O)N1Cc1ccc(-c2ccc(Cl)c(Cl)c2)cc1 (stereo not given)	.	4	.	17	.	104*	15
SMILES	APJ antag	HTR2A ag	APJ agonist	EBI2 antag	CCR6 antagonist	CXCR6 inh	CXCR6 confirm
C=C1C(=O)c2sccc2C(c2ccc(OC)c(OC)c2)C1COC(C)=O (stereo not given)	.	1	.	60*	92*	94*	97*
CC(=O)c1ccc(Sc2ccc(C(C)=O)cc2)cc1	-2	-1	-1	2	1	-2	.
COc1ccc(Nc2nc(OC)nc(OC)n2)cc1	8	-1	1	-5	19	-8	.
O=c1c2c([N+](=O)[O-])cc([N+](=O)[O-])cc2sn1Cc1ccccc1	9	6	2	6	97*	45*	16
COc1ccc(C(=O)/C=C/C(=O)N(Cc2ccccc2OC)C(C(=O)NC2CCCCC2)c2ccncc2)c(O)c1 (stereo not given)	6	-2	-5	6	14	1	.
Cc1ccc(NC(=O)c2ccc(S(=O)(=O)N3CCCC3)cc2)cc1	17	3	-1	28	18	7	.
COc1ccc(N2CCN(CC(O)COc3ccc4c(c3)CCC4)CC2)cc1 (stereo not given)	7	-2	-2	24	13	4	.
Cc1ccc(C(=O)NC(=S)NNC(=O)c2ccccc2)cc1	1	0	-4	1	19	13	.
CCOC(=O)c1sc2nc(SCC#N)n(CC3CCCO3)c(=O)c2c1C (stereo not given)	24	0	-6	11	8	61*	13
CCn1nccc1C(=O)Nc1nc2ccccc2n1CCN1CCCCC1	18	-3	1	-2	54*	64*	48*
O=C(c1cc2sccc2n1Cc1ccc(F)cc1)N1CCN(c2nc3ccccc3s2)CC1	14	1	-1	23	11	-2	.
Cc1cc(C)cc(NC(=O)C(NCC2CCCO2)c2ccccc2)c1 (stereo not given)	-15	-2	-3	5	8	60*	10
CCNC(=O)CSc1nc2ccccc2c(=O)n1OC	28	0	-1	-4	-18	-6	.
C/C(CCC(C)C)=N\NC(=S)NCc1ccccc1	38	0	-4	17	40	40*	30
C[C@H](CO)N1C[C@H](C)[C@H](CN(C)C(=O)Nc2ccc(F)cc2)OCc2ccccc2-c2c(n(C)c3ccccc23)C1=O	.	10	.	-1	.	41*	20
CCOC1=C2[C@@H](CN(S(=O)(=O)c3ccc(C)cc3)[C@H]2c2ccccc2F)[C@H]2C(=O)NC(=O)[C@H]2C1	.	-3	.	-13	.	3	.
CNC(=O)NC(=O)C(OC(=O)CCNS(=O)(=O)c1ccccc1)c1ccccc1 (stereo not given)	-15	7	-4	-14	11	3	.
CCCc1cc(NCc2ccccn2)n2c(nc3ccccc32)c1C#N	-20	-3	3	-38	2	59*	-1
